TRPC4 agonist: TRPC4 (mouse) channel activation; HEK293 TRPC4beta/mu-opioid, Fluo4 calcium fluorescence; hits give high values; actives 0.49% (n = 310,000); B-score at 10 µM; Q9QUQ5; AID 2237;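 active = B-score above 5 SD of library B-scores, and initial fluorescence ratio not above library mean plus 5 SD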;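 note: positive B-score marks a calcium rise read as TRPC4 activation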
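Assay system: HEK293 cells stably co-expressing mouse TRPC4beta and mu-opioid receptor / Timing: Fluo4 dye loading 45 min at room temperature, 110 s recording / Signal: Fluo4 calcium-sensitive dye fluorescence, kinetic, 1 Hz baseline / Read-out: integrated baseline-normalised fluorescence ratio, converted to per-well B score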
TRPC4 PAM: TRPC4 (mouse) allosteric potentiation; HEK293 TRPC4beta/mu-opioid, DAMGO EC20, Fluo-4 Ca2+ flux; hits give high values; actives 0.42% (n = 310,000); Q9QUQ5; B-score at 10 µM; AID 2227;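 active = B-score of calcium response area above 5 SD of library B-scores, with initial fluorescence ratio within 5 SD of library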;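 note: B-score of integrated fluorescence ratio over time as area under calcium response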
TRPC6 activator: mouse TRPC6 channel activation; Q61143; HEK293-TRPC6 membrane potential dye fluorescence; hits give high values; B-score at 10 µM; actives 0.13% (n = 310,000); AID 2550;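 active = B-score of the integrated fluorescence ratio above library mean plus 3 SD, and starting fluorescence ratio within library mean plus 5 SD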;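 note: higher score means more depolarization so channel activation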
Target sequence (Q61143 whole entry, looked up): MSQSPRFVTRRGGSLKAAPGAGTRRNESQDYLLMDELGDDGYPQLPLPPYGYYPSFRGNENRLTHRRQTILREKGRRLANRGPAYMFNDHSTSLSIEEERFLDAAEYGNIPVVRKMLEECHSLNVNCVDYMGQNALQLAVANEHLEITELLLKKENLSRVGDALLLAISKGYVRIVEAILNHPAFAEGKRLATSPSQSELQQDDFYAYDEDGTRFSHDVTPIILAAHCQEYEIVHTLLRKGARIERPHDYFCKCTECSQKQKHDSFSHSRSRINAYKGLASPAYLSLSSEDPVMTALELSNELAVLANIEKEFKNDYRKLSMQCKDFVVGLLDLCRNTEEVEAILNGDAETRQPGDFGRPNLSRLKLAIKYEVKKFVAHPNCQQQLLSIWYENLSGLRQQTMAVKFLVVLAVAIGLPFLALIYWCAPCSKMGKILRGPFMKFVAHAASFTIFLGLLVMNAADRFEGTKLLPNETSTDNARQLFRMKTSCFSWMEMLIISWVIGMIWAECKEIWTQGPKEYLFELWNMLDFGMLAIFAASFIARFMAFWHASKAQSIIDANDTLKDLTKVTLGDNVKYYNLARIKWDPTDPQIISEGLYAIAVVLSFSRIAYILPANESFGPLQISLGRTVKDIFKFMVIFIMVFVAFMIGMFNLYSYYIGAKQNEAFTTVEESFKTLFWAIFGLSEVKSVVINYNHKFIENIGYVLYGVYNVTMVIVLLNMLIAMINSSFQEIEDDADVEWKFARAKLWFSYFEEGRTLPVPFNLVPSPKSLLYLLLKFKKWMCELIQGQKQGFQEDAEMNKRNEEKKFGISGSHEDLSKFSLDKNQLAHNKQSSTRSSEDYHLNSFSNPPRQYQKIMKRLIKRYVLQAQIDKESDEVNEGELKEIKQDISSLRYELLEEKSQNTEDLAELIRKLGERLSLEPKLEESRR
TRPC6 inhibitor: blocks the mouse TRPC6 cation channel; Q61143; HEK293-TRPC6, membrane potential dye, ACh-evoked depolarization; hits give low values; B-score at 10 µM; actives 1.1% (n = 310,000);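 active = B-score under library mean minus 3 SD, initial fluorescence not abnormally high, positive integrated signal ratio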;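 note: B-score derived from integrated fluorescence ratio over the kinetic read; more negative B-score means stronger inhibition of depolarization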
TRPC4 inh: blocks the mouse TRPC4 cation channel; Q9QUQ5; HEK293 TRPC4beta/mu-opioid, DAMGO-evoked Fluo4 calcium flux; hits give low values; B-score at 10 µM; actives 0.39% (n = 300,000);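 active = B-score over 3 SD under the library average, no early fluorescence shift, positive overall ratio signal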
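Assay system: HEK293 cells with stable TRPC4beta plus mu-opioid receptor expression. Dosing: single dose. Measured by: Fluo4 Ca2+ flux fluorescence. Also added: DAMGO in two steps, submaximal then maximal. Read-out: B score from integrated Fluo4 fluorescence ratio.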
DNA FID counter: displaces DNA intercalator in HCV helicase counter-screen | DNA fluorescent intercalator displacement, fluorescence | inhibition, % at 7.9 µM | actives 0.17% (n = 290,000); in the data active = inhibition above about 37%;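 note: 0% = vehicle and 100% = reference compound; higher means more ethidium bromide displaced from hairpin DNA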
TRPC4 sel inh 2: second check of whether TRPC6 inhibitors also affect mouse TRPC4; shares compounds with TRPC6 inhibitor; HEK293 TRPC4/MOR, membrane potential dye fluorescence; channel activated by saturating DAMGO dose; inhibition, % at 10 µM; actives 42% (n = 920); AID 2776;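 active = compounds whose fluorescence signal differed from control wells by over 3 SD, either direction, in both duplicate plates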
TRPC4 spec: selectivity of TRPC6 inhibitors: effect on mouse TRPC4; shares compounds with TRPC6 inhibitor; HEK293 TRPC4/mu-opioid, membrane potential fluorescence; activity change, negative = inhibition, % at 10 µM; actives 61% (n = 920); AID 2777;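 active = rise or fall in signal beyond 3 SD of buffer-only wells in both replicate plates, either sign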;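 note: integrated kinetic ratio of fluorescence range over baseline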
HEK293 MPD ctr 2-1: second counter-screen for TRPC6 inhibitors: parental HEK293 cells; shares compounds with TRPC6 inhibitor; parental HEK293 membrane potential dye fluorescence; maximal acetylcholine challenge after compound addition; signal change vs control, % at 10 µM; actives 31% (n = 920); AID 2779;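 active = membrane potential signal moving either way by over 3 SD of the maximum-effect control, in both duplicate plates, meaning non-specific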
HEK293 MPD ctr-1: parental HEK293 nonspecific activity of TRPC6 inhibitors; AID 2780; parental HEK293 membrane potential dye fluorescence; actives 60% (n = 920); shares compounds with TRPC6 inhibitor; membrane potential signal change, % at 10 µM;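 active = membrane potential signal shifting up or down by more than 3 SD of buffer-only wells, on both duplicate plates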
HEK293 MPD ctr-2: checks TRPC6 modulator effects in parental HEK293 cells | shares compounds with TRPC6 inhibitor | membrane potential dye fluorescence | membrane potential signal change, % at 10 µM | actives 51% (n = 2,400) | AID 488924;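 active = membrane potential signal moves up or down beyond 5 SD from buffer-only wells, on both duplicate plates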
HEK293 MPD ctr 2-2: second check of TRPC6 modulator effects in parental HEK293 cells. membrane potential dye fluorescence; after compound, maximal acetylcholine stimulation. inhibition, % at 10 µM. AID 488926. shares compounds with TRPC6 inhibitor. actives 14% (n = 2,400);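 active = membrane potential signal drops by more than 5 SD from the mean control signal, in both duplicate plates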;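 note: plate controls were acetylcholine ECmax control wells for no effect and buffer only wells for full effect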
TRPC4/MOR mod: tests whether TRPC6 modulators also affect mouse TRPC4. actives 69% (n = 2,400). AID 488927. percent change from control (negative = decrease, positive = increase), % at 10 µM. HEK293 TRPC4/mu-opioid, membrane potential fluorescence. shares compounds with TRPC6 inhibitor;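 active = membrane potential signal moved up or down beyond 5 SD of buffer control wells, in both duplicate plates, actives on both sides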;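 note: plate controls were assay buffer wells for no effect and DAMGO maximal-effect wells for full effect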
TRPC4 ctr inh 2: mouse TRPC4 off-target activity of TRPC6 modulators, second screen. shares compounds with TRPC6 inhibitor. HEK293 TRPC4/mu-opioid, membrane potential dye fluorescence; stimulated with maximal-effect DAMGO. inhibition, % at 10 µM. actives 55% (n = 2,400);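 active = drop in membrane potential signal beyond 5 SD of the control wells in both duplicate plates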;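 note: TRPC4 counter screen for TRPC6 hits run under conditions tuned for TRPC6 not TRPC4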
TRPC6 block conf: confirmation of mouse TRPC6 inhibitors; shares compounds with TRPC6 inhibitor; HEK293-TRPC6, membrane potential dye, ACh-evoked depolarization; inhibition, % at 10 µM; actives 43% (n = 3,300);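 active = fluorescence ratio falls more than 5 SD below the full-stimulation control mean, in both duplicate runs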;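 note: integrated fluorescence ratio of peak minus minimum over baseline after agonist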
TRPC6 act confirm: confirmation of mouse TRPC6 activators; HEK293-TRPC6 membrane potential dye fluorescence, FDSS; actives 11% (n = 2,800); AID 488961; shares compounds with TRPC6 inhibitor; activation, % at 10 µM;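 active = ratio signal rise beyond 5 SD above unstimulated control wells' mean, seen in both duplicate runs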;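 note: plate controls were buffer EC0 wells for no effect and acetylcholine ECmax response for full effect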
* = called active by the depositor; i = inactive; . = no result shown. Rows were chosen to be rich in hits. Some 2.3% of all compounds tested hit in one or more screens of this group.

SMILES	TRPC4 agonist	TRPC4 PAM	TRPC6 activator	TRPC6 inhibitor	TRPC4 inh	DNA FID counter	TRPC4 sel inh 2	TRPC4 spec	HEK293 MPD ctr 2-1	HEK293 MPD ctr-1	HEK293 MPD ctr-2	HEK293 MPD ctr 2-2	TRPC4/MOR mod	TRPC4 ctr inh 2	TRPC6 block conf	TRPC6 act confirm
Cc1cc(=O)n2c3ccccc3n(CC(O)CN3CCN(Cc4ccccc4)CC3)c2c1C#N (configuration not stated)	i	i	i	-9.5*	i	6	.	.	.	.	-157%*	i	-36%*	65%*	i	i
CCc1ccc(C(C(=O)NC2CCCC2)N(C(=O)c2csnn2)C2CC2)cc1 (configuration not stated)	i	i	i	i	i	-33	.	.	.	.	.	.	.	.	.	.
O=C(c1cccc(C(=O)N2CCN(c3ccccc3F)CC2)n1)N1CCN(c2ccccc2F)CC1	i	i	12*	-10*	i	-36	.	.	.	.	142%*	i	29%*	64%*	88%*	130%*
CS(=O)(=O)c1cccc(C(=O)Nc2ccc3c(c2)OCCCO3)c1	i	i	i	i	i	-3	.	.	.	.	.	.	.	.	.	.
O=C(NCCCN1CCOCC1)c1ccc(Sc2ccc(F)cc2)c([N+](=O)[O-])c1	i	i	i	i	i	28	.	.	.	.	.	.	.	.	.	.
CCn1nccc1C(=O)Nc1nc2ccccc2n1CCN1CCCCC1	i	i	i	-6.8*	i	0	68%*	-11%*	i	i	.	.	.	.	i	i
O=c1[nH][nH]c(-c2ccccc2)c1C=Nc1cccc(Cl)c1	i	i	i	i	i	5	.	.	.	.	.	.	.	.	.	.
CCCc1nc2c(C)cc(C)cc2c(N)c1CC	i	i	i	-6*	i	7	.	.	.	.	-94%*	i	-18%*	60%*	i	i
CC(C)c1ccc(-n2c(-c3ccccc3)c[n+]3c2CCc2ccccc2-3)cc1	i	i	i	i	i	26	.	.	.	.	.	.	.	.	.	.
O=C(Nn1cnnc1)c1ccc(Cl)cc1[N+](=O)[O-]	i	i	i	i	i	3	.	.	.	.	.	.	.	.	.	.
CN(C)CCCC1Sc2ccccc2Sc2ccccc21 (configuration not stated)	i	i	i	i	i	.	.	.	.	.	.	.	.	.	.	.
CN1C(=O)C(=O)/C(=C(/O)c2ccc(Br)cc2)C1c1ccccc1F (configuration not stated)	i	i	i	i	i	-16	.	.	.	.	.	.	.	.	.	.
COc1ccc(-c2nc3ccccc3n2Cc2ccc(C)cc2)cc1	i	i	i	i	i	-25	.	.	.	.	.	.	.	.	.	.
COc1ccc(/C=N/NC(=O)c2nn(-c3ccc(Cl)cc3)c(=O)c3c(N)scc23)cc1	i	i	i	-6*	i	-16	.	.	.	.	-77%*	i	-22%*	36%*	i	i
N#Cc1cc(-c2ccccc2)nc(N2CCNCC2)n1	78*	i	i	-6.4*	i	5	.	.	.	.	i	i	i	68%*	65%*	i
CCCCOc1ccc(C(=O)OC(C)CN(C)C)cc1 (configuration not stated)	i	i	12*	i	i	32	.	.	.	.	218%*	i	35%*	34%*	i	102%*
CN1Cc2c(N3CCOCC3)nc3sc(C(=O)c4ccc(Br)cc4)c(N)c3c2CC1(C)C	i	i	i	-7.2*	i	17	i	-11%*	i	-161%*	.	.	.	.	i	i
Cn1cnnc1SCC(=O)NC1CCCN(Cc2ccc(Cl)cc2)C1 (configuration not stated)	46*	i	i	i	i	-2	.	.	.	.	.	.	.	.	.	.
COc1cccc(NS(=O)(=O)c2ccc3[nH]cc(C(=O)NC4CC4)c(=O)c3c2)c1	i	i	14*	-8.9*	i	26	.	.	.	.	i	i	i	i	58%*	90%*
COc1ccc2nc(C)cc(Nc3ccc(N4CCN(C)CC4)cc3)c2c1	i	i	i	-9.6*	i	84*	57%*	-24%*	-94%*	-292%*	.	.	.	.	86%*	i
COc1ccccc1-n1cc(CN2CCN(C3CCCC3)C(CCO)C2)cn1 (configuration not stated)	i	i	i	-5.2*	i	2	.	.	.	.	i	i	10%*	i	36%*	.
CCN1C(=O)/C(=C/C=C2\N(CC)c3cc(S(=O)(=O)N(C)C)ccc3N2c2ccccc2)SC1=S	i	20*	16*	i	i	-8	.	.	.	.	366%*	i	87%*	i	i	i
Cc1ccc(C(C)C)c(OCC(=O)Nc2ccc3c(c2)nc(CCN2CCCCC2)n3C)c1	i	i	i	-6*	i	33	.	.	.	.	i	i	i	78%*	57%*	.
O=C1CC(C(=O)N2CCN(S(=O)(=O)c3cccc(F)c3)CC2)CN1Cc1ccccc1Cl (configuration not stated)	i	i	i	i	i	.	.	.	.	.	.	.	.	.	.	.
